# Results: ChEMBL document CHEMBL1141149, “Novel fluorinated prodrugs for activation by carboxypeptidase G2 showing good in vivo antitumor activity in gene-directed enzyme prodrug therapy” (J Med Chem, 2005)
# B1: Carboxypeptidase G2 (Pseudomonas aeruginosa (strain ATCC 15692 / PAO1 / 1C / PRS 101 / LMG12228)), Q9I056 (protein)
# chain: MHARRLPRLLPLALAFLLSPAAFAADTPAAELLRQAEAERPAYLDTLRQLVAVDSGTGQAEGLGQLSALLAERLQALGAQVRSAPATPSAGDNLVATLDGTGSKRFLLMIHYDTVFAAGSAAKRPFREDAERAYGPGVADAKGGVAMVLHALALLRQQGFRDYGRITVLFNPDEETGSAGSKQLIAELARQQDYVFSYEPPDRDAVTVATNGIDGLLLEVKGRSSHAGSAPEQGRNAILELSHQLLRLKDLGDPAKGTTLNWTLARGGEKRNIIPAEASAEADMRYSDPAESERVLADARKLTGERLVADTEVSLRLDKGRPPLVKNPASQRLAETAQTLYGRIGKRIEPIAMRFGTDAGYAYVPGSDKPAVLETLGVVGAGLHSEAEYLELSSIAPRLYLTVALIRELSAD
# Columns and labels:
# [1] = Half life period was determined; type: ADME; conditions: rat
# Method in brief: (§1)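 Compounds diluted from 10 mM DMSO stocks to 100 μM final in CPG2 assay buffer (100 mM Tris-HCl pH 7.3, 260 μM ZnCl2), no enzyme. Remaining parent measured over time by repeat isocratic reverse-phase HPLC injections (10 mM ammonium acetate pH 5.0/methanol), UV at λmax. Half-life from one-phase exponential decay fit (max 1, min 0).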
# [2] = Ratio of IC50 of LacZ cell line to stCPG2(Q)3-expressing cell line; type: functional, Homo sapiens
# Method in brief: (§2)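 Selectivity ratio: IC50 in β-gal (LacZ) control MDA MB 361 cells divided by IC50 in CPG2- or stCPG2(Q)3-expressing cells, both from 1 h + 20 h exposure, 5-day regrowth SRB assay.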
# [3] = target: T1, Carboxypeptidase G2 (Pseudomonas aeruginosa (strain ATCC 15692 / PAO1 / 1C / PRS 101 / LMG12228)) (UniProt Q9I056); test: Kcat against carboxypeptidase G2 in inhibitory kinetic assay
# T1 sequence (whole entry): B1 chain
# Method in brief: (§3)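 Prodrug 0.2–50 μM (25 concentrations) in CPG2 assay buffer (100 mM Tris-HCl pH 7.3, 260 μM ZnCl2) at 37 °C, ±50 mU CPG2. Absorbance change at wavelength of maximal prodrug/drug difference followed 1 min, non-enzymic change subtracted, converted to substrate loss. Km and kcat from Michaelis–Menten nonlinear fit.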
# [4] = Cytotoxicity against MDA MB361 cell line MDA MB 361 expressing beta-galactosidase done for 1 h with compound dissolved in DMSO; type: functional, cell-based; conditions: Homo sapiens, MDA-MB-361, 1 h
# Method in brief: (§4)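 Stably transfected MDA MB 361 lines (β-gal, cytoplasmic CPG2, or surface-tethered stCPG2(Q)3) in DMEM/10% FBS, confluent 6-well monolayers. Prodrug series 1 h, then equal concentration fresh solution added, 20 h more. Cells reseeded 2×10^3/well, grown 5 days; SRB staining, A540. IC50 by four-parameter logistic fit of % control growth.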
# [5] = Cytotoxicity aganist MDA MB361 cell line MDA MB 361 expressing stCPG2(Q)3 done for 1 hr with compound dissolved in DMSO; type: functional, cell-based; conditions: Homo sapiens, MDA-MB-361, 1 h; method in brief: as §4
# [6] = Chemical half life period as substrates of CPG2 was determined; type: ADME; method in brief: as §1
# [7] = Ratio of IC50 of LacZ cell line to CPG2-expressing cell line; type: functional, Homo sapiens; method in brief: as §2
# [8] = Cytotoxicity aganist MDA MB361 cell line MDA MB 361 expressing carboxypeptidase G2 done for 1 hr with compound dissolved in DMSO; type: functional, cell-based; conditions: Homo sapiens, MDA-MB-361, 1 h; method in brief: as §4
# [9] = compound: O=C(O)CC[C@H](NC(=O)c1cc(F)c(N(CCCl)CCCl)c(F)c1F)C(=O)O; test: (§5) Km against carboxypeptidase G2 in inhibitory kinetic assay; conditions: Pseudomonas; method in brief: as §3
# [10] = compound: O=C(O)CC[C@H](NC(=O)c1cc(F)c(N(CCI)CCI)c(F)c1)C(=O)O; test: as §5; conditions: Pseudomonas; method in brief: as §3
# [11] = compound: O=C(O)CC[C@H](NC(=O)c1cc(F)c(N(CCI)CCI)c(F)c1F)C(=O)O; test: as §5; conditions: Pseudomonas; method in brief: as §3
# [12] = compound: CS(=O)(=O)OCCN(CCCl)c1ccc(C(=O)N[C@@H](CCC(=O)O)C(=O)O)cc1; test: as §5; conditions: Pseudomonas; method in brief: as §3
# [13] = compound: O=C(O)CC[C@H](NC(=O)c1cc(F)c(N(CCBr)CCBr)c(F)c1F)C(=O)O; test: as §5; conditions: Pseudomonas; method in brief: as §3
# [14] = compound: O=C(O)CC[C@H](NC(=O)c1cc(F)c(N(CCBr)CCBr)c(F)c1)C(=O)O; test: as §5; conditions: Pseudomonas; method in brief: as §3
# [15] = compound: O=C(O)CC[C@H](NC(=O)c1cc(F)c(N(CCCl)CCCl)c(F)c1)C(=O)O; test: as §5; conditions: Pseudomonas; method in brief: as §3
Molecule,half-life [1],Differential [2],K cat [3],IC50 [4],IC50 [5],half-life [6],Differential [7],IC50 [8],Km [9],Km [10],Km [11],Km [12],Km [13],Km [14],Km [15]
O=C(O)CC[C@H](NC(=O)c1cc(F)c(N(CCBr)CCBr)c(F)c1F)C(=O)O,0.15 h,>80,825 1/S,> 4000 µM,50 µM,0.382 h,>49,82 µM,–,–,–,–,–,–,–
O=C(O)CC[C@H](NC(=O)c1cc(F)c(N(CCBr)CCBr)c(F)c1)C(=O)O,< 0.0833 h,>280,827 1/S,> 4000 µM,14 µM,0.0917 h,>75,53 µM,–,–,–,–,–,–,–
O=C(O)CC[C@H](NC(=O)c1c(F)c(F)c(N(CCI)CCI)c(F)c1F)C(=O)O,–,–,0 1/S,> 4000 µM,> 4000 µM,2 h,–,> 4000 µM,–,–,–,–,–,–,–
CS(=O)(=O)OCCN(CCCl)c1ccc(C(=O)O)cc1,–,–,–,–,–,0.5 h,–,–,–,–,–,–,–,–,–
CS(=O)(=O)OCCN(CCCl)c1ccc(C(=O)N[C@@H](CCC(=O)O)C(=O)O)cc1,–,19,583 1/S,3130 µM,165 µM,–,–,1880 µM,–,–,–,–,–,–,–
O=C(O)CC[C@H](NC(=O)c1cc(F)c(N(CCCl)CCCl)c(F)c1F)C(=O)O,6 h,>87,1150 1/S,> 4000 µM,46 µM,21.7 h,>55,73 µM,–,–,–,–,–,–,–
O=C(O)CC[C@H](NC(=O)c1cc(F)c(N(CCCl)CCCl)c(F)c1)C(=O)O,1.5 h,>150,732 1/S,> 4000 µM,26 µM,4.9 h,>95,42 µM,–,–,–,–,–,–,–
O=C(O)CC[C@H](NC(=O)c1c(F)c(F)c(N(CCCl)CCCl)c(F)c1F)C(=O)O,–,–,0 1/S,> 4000 µM,> 4000 µM,82.3 h,–,> 4000 µM,–,–,–,–,–,–,–
O=C(O)CC[C@H](NC(=O)c1cc(F)c(N(CCI)CCI)c(F)c1)C(=O)O,< 0.0833 h,127,1150 1/S,3300 µM,26 µM,0.15 h,86,39 µM,–,–,–,–,–,–,–
O=C(O)CC[C@H](NC(=O)c1cc(F)c(N(CCI)CCI)c(F)c1F)C(=O)O,6 h,>23,220 1/S,> 4000 µM,173 µM,0.622 h,>6,671 µM,–,–,–,–,–,–,–
B1,–,–,–,–,–,–,–,–,2.6 µM,1.74 µM,2.8 µM,3.4 µM,1.1 µM,1.18 µM,1.71 µM
